Experimental data: ChEMBL document CHEMBL1125434, “Preparation and in vitro and in vivo evaluation of quinolones with selective activity against gram-positive organisms” (1992)
≈ marks a conversion by molar mass, not a printed value.

How the values were obtained:
Type in all cases: functional
Staphylococcus aureus [1] = assay: In vitro minimum inhibitory concentration against Staphylococcus aureus ATCC 6538P using brain-heart infusion agar
Summary of the method: (§1)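 Overnight cultures were grown in BHI broth at 36 °C. Twofold dilutions of a 2000 µg/mL stock were made in BHI agar, giving 200–0.005 µg/mL. Plates received about 10^4 organisms and were incubated for 18 h at 36 °C. MIC was the lowest concentration with no visible growth on the plate.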

[2] = test system: Staphylococcus epidermidis; assay: In vitro minimum inhibitory concentration against Staphylococcus epidermidis 3159 using brain-heart infusion agar; summary of the method: as §1
Escherichia coli = assay: In vitro minimum inhibitory concentration against Escherichia coli Juhl using brain-heart infusion agar; summary of the method: as §1
Streptococcus agalactiae = assay: In vitro minimum inhibitory concentration against Streptococcus agalactiae CMX 508 using brain-heart infusion agar; summary of the method: as §1
Staphylococcus aureus [3] = assay: In vitro minimum inhibitory concentration against Staphylococcus aureus A 5177 using brain-heart infusion agar; summary of the method: as §1
Acinetobacter = assay: In vitro minimum inhibitory concentration against Acinetobacter CMX 669 using brain-heart infusion agar; summary of the method: as §1
Enterococcus faecium = assay: In vitro minimum inhibitory concentration against Enterococcus faecium ATCC 8043 using brain-heart infusion agar; summary of the method: as §1
Pseudomonas aeruginosa [4] = assay: In vitro minimum inhibitory concentration against Pseudomonas aeruginosa K799 / WT using brain-heart infusion agar; summary of the method: as §1
Pseudomonas aeruginosa [5] = assay: In vitro minimum inhibitory concentration against Pseudomonas aeruginosa A5007 using brain-heart infusion agar; summary of the method: as §1
Streptococcus pyogenes = assay: In vitro minimum inhibitory concentration against Streptococcus pyogenes 930 using brain-heart infusion agar; summary of the method: as §1
Streptococcus equinus = assay: In vitro minimum inhibitory concentration against Streptococcus bovis A5169 using brain-heart infusion agar; summary of the method: as §1
Staphylococcus aureus [6] = assay: In vitro minimum inhibitory concentration against Staphylococcus aureus CMX 553 using brain-heart infusion agar; summary of the method: as §1
Klebsiella aerogenes = assay: In vitro minimum inhibitory concentration against Enterobacter aerogenes ATCC 13048 using brain-heart infusion agar; summary of the method: as §1
Klebsiella pneumoniae [7] = assay: In vitro minimum inhibitory concentration against Klebsiella pneumoniae 8045 using brain-heart infusion agar; summary of the method: as §1
Staphylococcus aureus [8] = assay: In vitro minimum inhibitory concentration against Staphylococcus aureus NCTC 10649 using brain-heart infusion agar; summary of the method: as §1
Staphylococcus aureus [9] = assay: In vivo antibacterial activity against Staphylococcus aureus NCTC 10649 infected mouse by oral administration
Summary of the method: (§2)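 Compound was given in water or in dilute NaOH diluted with water, orally or subcutaneously. The dose was split equally between 1 and 5 h post-infection. Groups were 10 mice at ≥3 dose levels. ED50 was calculated from day-6 cumulative mortality by the trimmed Logit method.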

Staphylococcus aureus [10] = assay: In vivo antibacterial activity against Staphylococcus aureus NCTC 10649 infected mouse by subcutaneous administration; details: sc; summary of the method: as §2
Klebsiella pneumoniae [11] = assay: In vitro minimum inhibitory concentration brain-heart infusion agar; summary of the method: as §1
Pseudomonas aeruginosa [12] = assay: Not Plasmodium species

SMILES	MIC (Staphylococcus aureus [1]) [µg/mL]	MIC [2] [µg/mL]	MIC (Escherichia coli) [µg/mL]	MIC (Streptococcus agalactiae) [µg/mL]	MIC (Staphylococcus aureus [3]) [µg/mL]	MIC (Acinetobacter) [µg/mL]	MIC (Enterococcus faecium) [µg/mL]	MIC (Pseudomonas aeruginosa [4]) [µg/mL]	MIC (Pseudomonas aeruginosa [5]) [µg/mL]	MIC (Streptococcus pyogenes) [µg/mL]	MIC (Streptococcus equinus) [µg/mL]	MIC (Staphylococcus aureus [6]) [µg/mL]	MIC (Klebsiella aerogenes) [µg/mL]	MIC (Klebsiella pneumoniae [7]) [µg/mL]	MIC (Staphylococcus aureus [8]) [µg/mL]	ED50 (Staphylococcus aureus [9]) [mg/kg]	ED50 (Staphylococcus aureus [10]) [mg/kg]	MIC (Klebsiella pneumoniae [11]) [µg/mL]	MIC (Pseudomonas aeruginosa [12]) [µg/mL]
NC1CCN(c2nc3c(cc2F)c(=O)c(C(=O)O)cn3C2CC2)C1 (stereo not given)	0.1 (≈ 0.301 µM)	0.1 (≈ 0.301 µM)	0.01 (≈ 0.0301 µM)	0.39 (≈ 1.17 µM)	0.2 (≈ 0.602 µM)	0.1 (≈ 0.301 µM)	0.39 (≈ 1.17 µM)	0.1 (≈ 0.301 µM)	0.1 (≈ 0.301 µM)	0.39 (≈ 1.17 µM)	0.78 (≈ 2.35 µM)	0.1 (≈ 0.301 µM)	0.02 (≈ 0.0602 µM)	0.01 (≈ 0.0301 µM)	–	–	–	–	–
O=C1CCN(c2cc3c(cc2F)c(=O)c(C(=O)O)cn3C2CC2)C1	1.56 (≈ 4.72 µM)	3.1 (≈ 9.38 µM)	6.2 (≈ 18.8 µM)	100 (≈ 303 µM)	3.1 (≈ 9.38 µM)	50 (≈ 151 µM)	> 100	> 100	> 100	> 100	> 100	3.1 (≈ 9.38 µM)	12.5 (≈ 37.8 µM)	6.2 (≈ 18.8 µM)	1.56 (≈ 4.72 µM)	–	–	–	–
O=C1CCN(c2nc3c(cc2F)c(=O)c(C(=O)O)cn3-c2ccc(F)cc2F)CC1	0.05 (≈ 0.12 µM)	0.2 (≈ 0.479 µM)	0.39 (≈ 0.934 µM)	1.56 (≈ 3.74 µM)	0.1 (≈ 0.24 µM)	1.56 (≈ 3.74 µM)	1.56 (≈ 3.74 µM)	3.1 (≈ 7.43 µM)	12.5 (≈ 30 µM)	1.56 (≈ 3.74 µM)	3.1 (≈ 7.43 µM)	0.1 (≈ 0.24 µM)	3.1 (≈ 7.43 µM)	0.39 (≈ 0.934 µM)	0.1 (≈ 0.24 µM)	–	–	–	–
O=C(O)c1cn(-c2ccc(F)cc2F)c2nc(N3CCC(=NO)CC3)c(F)cc2c1=O	0.05 (≈ 0.116 µM)	0.2 (≈ 0.463 µM)	0.78 (≈ 1.8 µM)	0.78 (≈ 1.8 µM)	0.1 (≈ 0.231 µM)	3.1 (≈ 7.17 µM)	1.56 (≈ 3.61 µM)	6.2 (≈ 14.3 µM)	12.5 (≈ 28.9 µM)	1.56 (≈ 3.61 µM)	3.1 (≈ 7.17 µM)	0.2 (≈ 0.463 µM)	3.1 (≈ 7.17 µM)	0.78 (≈ 1.8 µM)	0.1 (≈ 0.231 µM)	> 8	> 2	–	–
O=C(O)c1cn(C2CC2)c2c(F)c(N3CC/C(=N\O)C3)c(F)cc2c1=O	< 0.005	0.02 (≈ 0.055 µM)	0.02 (≈ 0.055 µM)	0.1 (≈ 0.275 µM)	0.01 (≈ 0.0275 µM)	0.2 (≈ 0.55 µM)	0.1 (≈ 0.275 µM)	0.78 (≈ 2.15 µM)	0.78 (≈ 2.15 µM)	0.1 (≈ 0.275 µM)	0.2 (≈ 0.55 µM)	0.02 (≈ 0.055 µM)	0.39 (≈ 1.07 µM)	0.05 (≈ 0.138 µM)	0.01 (≈ 0.0275 µM)	3	1.5	–	–
O=C1CCN(c2c(F)cc3c(=O)c(C(=O)O)cn(C4CC4)c3c2F)C1	0.78 (≈ 2.24 µM)	1.56 (≈ 4.48 µM)	0.39 (≈ 1.12 µM)	12.5 (≈ 35.9 µM)	0.78 (≈ 2.24 µM)	3.1 (≈ 8.9 µM)	6.2 (≈ 17.8 µM)	50 (≈ 144 µM)	50 (≈ 144 µM)	25 (≈ 71.8 µM)	50 (≈ 144 µM)	0.39 (≈ 1.12 µM)	1.56 (≈ 4.48 µM)	0.39 (≈ 1.12 µM)	0.39 (≈ 1.12 µM)	–	–	–	–
O=C(O)c1cn(C2CC2)c2nc(N3CC/C(=N\O)C3)c(F)cc2c1=O	0.02 (≈ 0.0578 µM)	0.05 (≈ 0.144 µM)	0.02 (≈ 0.0578 µM)	0.2 (≈ 0.578 µM)	0.05 (≈ 0.144 µM)	0.2 (≈ 0.578 µM)	0.39 (≈ 1.13 µM)	–	> 100	0.39 (≈ 1.13 µM)	0.78 (≈ 2.25 µM)	0.05 (≈ 0.144 µM)	0.2 (≈ 0.578 µM)	–	0.05 (≈ 0.144 µM)	–	–	0.05 (≈ 0.144 µM)	0.78 (≈ 2.25 µM)
O=C(O)c1cn(C2CC2)c2c(F)c(N3CCC(=NO)CC3)c(F)cc2c1=O	0.01 (≈ 0.0265 µM)	0.02 (≈ 0.053 µM)	0.2 (≈ 0.53 µM)	0.2 (≈ 0.53 µM)	0.02 (≈ 0.053 µM)	0.39 (≈ 1.03 µM)	0.2 (≈ 0.53 µM)	1.56 (≈ 4.13 µM)	3.1 (≈ 8.22 µM)	0.1 (≈ 0.265 µM)	0.39 (≈ 1.03 µM)	0.05 (≈ 0.133 µM)	0.39 (≈ 1.03 µM)	0.1 (≈ 0.265 µM)	0.02 (≈ 0.053 µM)	3	6.7	–	–
O=C1CCN(c2cc3c(cc2F)c(=O)c(C(=O)O)cn3-c2ccc(F)cc2F)C1	0.39 (≈ 0.969 µM)	1.56 (≈ 3.88 µM)	12.5 (≈ 31.1 µM)	12.5 (≈ 31.1 µM)	1.56 (≈ 3.88 µM)	12.5 (≈ 31.1 µM)	25 (≈ 62.1 µM)	50 (≈ 124 µM)	> 100	25 (≈ 62.1 µM)	> 100	1.56 (≈ 3.88 µM)	12.5 (≈ 31.1 µM)	6.2 (≈ 15.4 µM)	0.39 (≈ 0.969 µM)	–	–	–	–
